# An excerpt weighted towards active compounds, which were near 1.8% of everything screened.
# Jurkat NFkB inh – inhibitors of induced NF-kB luciferase reporter, primary screen, TCR NF-kB activation inhibitor project, cell-based, luminescence, uHTS. Jurkat, PMA/ionomycin-induced NF-kB luciferase reporter. actives 0.53% (n = 330,000). inhibition, % at 4 µM; in the data active = inhibition above about 50%
# UPR CHOP act – activators of apoptotic CHOP UPR arm, primary screen, cell-based, CHO-CHOP luciferase reporter, luminescence, uHTS. UPR activation; percent of tunicamycin response over DMSO baseline. activation, % at 10 µM. actives 0.34% (n = 330,000);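 active = at 10 µM dose, activation of 40% or more, normalized to positive control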;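 note: 100% = tunicamycin at 10 µg/mL and 0% = DMSO alone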
#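 System: CHO-CHOP luciferase reporter cell line; amount: 500 cells/well; buffer or medium: F12 medium containing 10% fetal bovine serum; incubation: 6 h compound exposure at 37 °C after overnight seeding; measured by: luciferase luminescence after 10 min with Steady-Glo reagent; evaluation: % reporter activation, DMSO baseline versus tunicamycin full activation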
# XBP1 UPR activ – activators of adaptive XBP1 UPR arm, primary screen, cell-based, CHO-XBP1 luciferase reporter, luminescence, uHTS; IRE1-XBP1 UPR activation; percent of tunicamycin response, DMSO as zero; activation, % at 20 µM; actives 0.33% (n = 330,000);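 active = versus positive control, 20 µM dose yields 30% or more activation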;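 note: 100% = tunicamycin at 10 µg/mL and 0% = DMSO only wells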
#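 assay system = CHO-XBP1 luciferase reporter cells | amount = 1000 cells/well | buffer or medium = F12 plus 10% FBS | compound dosing = single point, 20 µM final compound, 1% DMSO | incubation = 16-18 h cell attachment at 37 °C, then 6 h compound exposure | detection = Steady-Glo luminescence read | controls = tunicamycin 10 µg/mL and vehicle-only wells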
# CRFR2-BP antag – antagonists of CRF-BP/CRF-R2 complex, primary screen, cell-based, HEK293, calcium dye fluorescence, uHTS; CRF-induced calcium fluorescence; inhibition, % at 11.8 µM; actives 0.59% (n = 350,000);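 active = inhibition of the ligand-induced calcium signal above about 50% at the single tested concentration, limit read from the data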
# 697 NFkB inh – inhibitors of PMA/ionomycin-induced NF-kB reporter, 697 cells, primary screen, B-cell NF-kB inhibitor project, cell-based, luminescence, uHTS; 697 B-cell NF-kB luciferase reporter, 16 h; inhibition, % at 4 µM; actives 0.33% (n = 330,000); in the data active = inhibition above about 35%
# * hit, by the source's call; · = no result given; ! = a repeat was not active.
SMILES,Jurkat NFkB inh,UPR CHOP act,XBP1 UPR activ,CRFR2-BP antag,697 NFkB inh
CCN(CC)S(=O)(=O)c1ccc(-c2cn3cc(Cl)ccc3n2)cc1,-8,2,-1,15,-49
COc1ccc(/C=C/C(=O)NC(=S)Nc2ccc(S(=O)(=O)Nc3cc(OC)ncn3)cc2)cc1,·,·,·,58*,·
O=C(NCc1ccc(Cl)s1)C1CCC(=O)N(CCc2cccc(F)c2)C1 (centres undefined),2,0,1,4,11
CC1CCCC(C)N1CC(O)COCc1ccccc1F (centres undefined),12,2,-3,4,4
Nc1ccc2c(c1)C(=NO)c1ccccc1-2,·,·,·,96*,·
Cc1oc2cc3oc(=O)c(CCC(=O)NCCN4CCOCC4)c(C)c3cc2c1C,-6,3,-6,7,18
CCCC(=O)Nc1ccc(C(=O)Nc2cccc(OC)c2)cc1,-20,0,1,2,7
CCCN1CCN(C2CCCCC2NS(=O)(=O)c2ccc(Cl)cc2)CC1 (centres undefined),-3,1,5,51*,-29
Cc1ccc(S(=O)(=O)/N=C2/NC(=O)/C(=C/c3ccc(Br)o3)S2)cc1,-5,0,-1,55*,-29
O=C1N=c2ccccc2=C1c1sc(=S)n(NC(=O)c2cccc(O)c2)c1O,·,·,·,65*,·
C/C(=N\NC(=O)c1cc(Cl)ccc1O)c1ccc(Br)s1,-62,4,-3,52*,-138
COc1ccc(NS(=O)(=O)c2ccc(N3CCOCC3)c(NC(=O)C(C)C)c2)cc1,2,-1,0,100*,-25
CC12CCC(C(=O)Nc3ncc([N+](=O)[O-])s3)(OC1=O)C2(C)C (centres undefined),3,0,-1,63*,0
N#CCCN(NC(=O)OCc1ccccc1)C(=O)OCc1ccccc1,·,·,·,-10,·
CC(=O)c1cnc(N(C)C)s1,-4,0,0,6,25
O=C(Nc1cccc(C(F)(F)F)c1)C1CCN(S(=O)(=O)c2ccc(N3CCCC3=O)cc2)CC1,-1,4,-5,4,6
CCc1ccc(-c2nc(SCC(=O)N(C)C3CCS(=O)(=O)C3)n[nH]2)cc1 (centres undefined),3,-3,0,5,-12
O=C(N/N=C/c1c[nH]c2ccccc12)c1cc(Cl)ccc1O,-1,4,-1,-16,-8
O=C1N/C(=C/c2ccc(N3CCOCC3)o2)C(=O)N1c1cccc(Cl)c1,-10,27,3,70*,-17
CCCCN(CCCC)CCNC(=O)c1cn(CC)c2ccc(S(=O)(=O)N3CCCC3)cc2c1=O,-14,0,-3,-12,-33
Cc1nn(Cc2ccccc2Cl)c(C)c1NC(=O)c1ccn(C)n1,-6,1,0,21,-55
N#C/C(=C(/O)COC(=O)COc1cccc(Br)c1)c1nc2ccccc2[nH]1,4,1,-3,100*,9
CC(C)(C)c1ccc(-n2ncc3c2CCCC3NC(=O)CCN2CCCC2=O)cc1 (centres undefined),44,6,-6,-14,-25
CN(C)c1cc[n+](CC[n+]2ccc(N(C)C)cc2)cc1,4,-2,2,6,10
O=C(OCC(=O)N1CCN(c2ccc(F)cc2)CC1)c1cnc2ccccc2n1,6,1,-3,-9,5
SMILES,Jurkat NFkB inh,UPR CHOP act,XBP1 UPR activ,CRFR2-BP antag,697 NFkB inh
Cc1ccc(C(=O)Nc2ccc3c(c2)OCO3)cc1Cl,-149,5,-3,·,-70
O=C(NC(Nc1ncc(S(=O)(=O)c2ccc([N+](=O)[O-])cc2)s1)(C(F)(F)F)C(F)(F)F)c1ccc(Cl)cc1,3,6,5,62*,5
CNc1ccccc1C(C)(C)c1cc(-c2cc(C)cc(C)c2)no1,3,0,-1,-97,12
Cc1nn2c(N)c(-c3ccccc3)cnc2c1-c1ccc(Cl)cc1,-133,7,4,54*,-119
CN(Cc1ccc([N+](=O)[O-])cc1)c1ccccc1,·,·,·,55*,·
COC(=O)CSC1=C(C#N)C(c2ccc(Cl)cc2)C(C(=O)OC)C(=O)N1 (centres undefined),12,-1,-1,58*,14
CCOC(=O)Cn1c(=O)oc2cc(S(=O)(=O)NC(C)(C)CC)ccc21,-5,2,0,89*,2
Cc1[nH]c(C)c(S(=O)(=O)NCCc2ccccc2)c1C(=O)N1CCCCC1,-11,0,-4,70*,-3
CC1(C)CC(=O)C2=C(C1)c1c(ccc3ccccc13)NC2c1cc([N+](=O)[O-])cc([N+](=O)[O-])c1O (centres undefined),-6,0,-1,78*,7
O=c1oc(-c2ccco2)nc2sc3c(c12)CCCC3,6,3,0,52*,-13
Fc1ccc(OCCCCCn2ccnc2)cc1,0,0,-6,55*,-17
Cc1noc(/C=C/N(C)C)c1S(=O)(=O)N1CCC(C(=O)Nc2ccc(Cl)cc2)CC1,5,-3,-5,90*,20
CC(=O)N1CCN(C(=O)c2ccc3c(c2)OCCO3)CC1,16,0,-2,-4,16
O=C(CSc1cc(Cl)ccc1Cl)Nc1ccc(N2CCOCC2)cc1,-11,0,-2,-2,15
CCOc1ccc2nc(SCC(=O)NCc3ccccc3OC)[nH]c2c1,7,-1,-6,-1,17
Cc1ccccc1CSc1nc2[nH]ncc2c(=O)[nH]1,-4,0,2,-6,13
CC1CCC(NC(=O)c2ccc(NC(=O)CC3SC(N4CCCC4)=NC3=O)cc2)CC1 (centres undefined),-91,3,1,-2,-119
COc1ccccc1Nc1ccc(S(=O)(=O)N2CCCCC2)cc1[N+](=O)[O-],3,-2,-2,51*,-3
COc1cc(/C=C/c2ccc3cccc(O)c3n2)cc(Br)c1OC,7,21,120*,-8,-202
C=CCS(=O)(=O)N1CCCC(Cc2ccccc2C)(C(=O)OCC)C1 (centres undefined),-6,0,-1,17,-19
COc1cc(NC(=O)[C@H](C)NC(=O)N2CCn3c2nc2ccccc23)cc(OC)c1,-6,0,2,86*,-8
COc1ccc(NC(=O)NC(C)c2ccc3c(c2)OCO3)c(OC)c1 (centres undefined),5,0,0,63*,10
Cc1ccc(NC(=O)CSc2nnc(Cn3cnc4ccccc43)o2)c(C)c1,-7,0,-1,59*,-3
CC(C)(CNC(=O)c1ccc(NS(=O)(=O)c2ccc(Br)cc2)cc1)N1CCOCC1,3,2,0,1,-2

# Screening results: PubChem BioAssay, Sanford-Burnham Center for Chemical Genomics
